Assay outcomes: PubChem BioAssay, several laboratories
Rows were chosen to be rich in hits. Some 4.2% of all compounds tested hit in one or more screens of this group.
ANO1 activ – activates or potentiates the mouse TMEM16A chloride channel; B-score at 10 µM; AID 623877; HEK293 TMEM16A/YFP-H148Q/I152L, iodide quench fluorescence; stronger effect = lower value; Q8BHY3; 340,000 compounds, 0.3% hits;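 active = fluorescence-ratio B-score plate-corrected deviation score at least 3 library SD below zero, with starting fluorescence score within 5 deviations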;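 note: channel opened by trigger with iodide after compound preincubation; score built on the fluorescence ratio of max minus min over baseline; more negative score means more quench and so TMEM16A activation or potentiation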
CHOP inhibitor – blocks CHOP induction under ER stress; CHO-K1 CHOP-promoter luciferase, tunicamycin-induced, 15-18 h; inhibition, % at 10 µM; 220,000 compounds, 3.8% hits; AID 2732;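 active = compounds that reduced the stress-induced luciferase reporter signal by more than about 70% of percent inhibition, limit read from the data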;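 note: 0% = tunicamycin plus vehicle and 100% = wells without tunicamycin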
ANO1 block – inhibitors of mouse TMEM16A calcium-activated chloride channel; Q8BHY3; 310,000 compounds, 1.2% hits; normalized B-score (activity score, 25-100; higher = stronger inhibition) at 10 µM; AID 588511; HEK293 TMEM16A/YFP iodide influx fluorescence, ionomycin;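 active = ratio plate-corrected score three or more library SD toward inhibition, starting fluorescence score within five deviations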;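 note: score derived from kinetic fluorescence span divided by baseline fluorescence per well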
UPR XBP1 act – activators of adaptive arm of unfolded protein response (XBP1). AID 463104. 330,000 compounds, 0.33% hits. CHO-XBP1 luciferase reporter, IRE1-XBP1 UPR activation, luminescence; percent of tunicamycin response, DMSO as zero. activation, % at 20 µM;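 active = versus positive control, 20 µM dose yields 30% or more activation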;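 note: 100% = tunicamycin at 10 µg/mL and 0% = DMSO only wells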
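Material – CHO cell line with stable XBP1 luciferase reporter · Buffer or medium – F12 plus 10% FBS · Compound – single point, 20 µM final compound, 1% DMSO · Schedule – 16-18 h cell attachment at 37 °C, then 6 h compound exposure · Signal – Steady-Glo luminescence read · Benchmarks – high control tunicamycin 10 µg/mL final, low control DMSO vehicle only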
Hep lipid drop – modulators of hepatic lipid droplet formation. AML12 mouse hepatocytes, oleate lipid droplets, BODIPY imaging. inhibition, % at 6.5 µM. 240,000 compounds, 0.4% hits. AID 1656;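 active = lipid droplet intensity inhibited by at least 50%, with more than 500 cells counted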
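Material – AML12 mouse liver cells · Also added – oleate loading, 100 µM · Compound dosing – 6.5 µM single-point dosing · Times – overnight treatment with compound plus oleate · Measured by – fluorescence imaging, 20x objective, two fields per well · Read-out – percent inhibition of filter-corrected integrated lipid droplet intensity per well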
CHOP UPR activ – activators of apoptotic arm of unfolded protein response (CHOP); CHO-CHOP luciferase reporter, UPR activation, luminescence; percent of tunicamycin response over DMSO baseline; activation, % at 10 µM; 330,000 compounds, 0.34% hits; AID 449763;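 active = at 10 µM dose, activation of 40% or more, normalized to positive control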;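 note: 100% = tunicamycin at 10 µg/mL and 0% = DMSO alone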
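System: CHO-CHOP luciferase reporter cell line | Buffer or medium: F12 medium containing 10% fetal bovine serum | Doses: One dose, 10 µM in 0.5% DMSO | Times: 6 h compound exposure at 37 °C after overnight seeding | Signal: Luciferase luminescence | Read-out: % activation vs tunicamycin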
TMEM16A reconf – re-confirmation of mouse TMEM16A chloride channel inhibitors; shares compounds with ANO1 block; AID 652189; HEK293 TMEM16A/YFP-H148Q, iodide quench fluorescence; ionomycin added to raise cell calcium; inhibition, % at 10 µM; 2,300 compounds, 39% hits;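 active = mean duplicate percent inhibition, scaled so buffer wells are 0 and the reference blocker 100, over three buffer SD above buffer mean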
TMEM16A Ca cntr – alters calcium mobilization in TMEM16A HEK293 cells, counter-screen; TMEM16A/YFP HEK293, Fluo4 calcium mobilization; 2,300 compounds, 2% hits; shares compounds with ANO1 block; calcium response (% of ionomycin), % at 10 µM;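 active = duplicate-averaged calcium signal over 20% of the ionomycin maximum, relative to buffer baseline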;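 note: each well's signal is peak minus trough fluorescence divided by its pre-addition baseline; 0% = buffer wells and 100% = ionomycin wells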
YFP-HEK293 quench – counter-screen for TMEM16A inhibitors: effect in parental YFP-HEK293 cells. shares compounds with ANO1 block. iodide YFP quench, ionomycin. YFP ratio F(max-min)/F0 at 10 µM. 2,300 tested, under 10 active. AID 652233;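 active = yellow fluorescent protein signal ratio exceeding the buffer control mean by over 5 SD of those controls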;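 note: ratio is mean of duplicate wells from kinetic YFP trace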
ClC-1 rat inh – selectivity of TMEM16A inhibitors: inhibition of rat ClC-1 chloride channel; shares compounds with ANO1 block; CHO ClC-1-YFP, iodide influx fluorescence quench; iodide control reads 0, buffer control 100; ratio percent, % at 10 µM; 2,300 tested, under 10 active; AID 652236;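 active = duplicate-mean ratio percent above the mean of iodide-only control wells, which defines zero, plus 5 of their SD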;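 note: higher percent means stronger block of ClC-1 iodide influx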
Target sequence (P35524 whole entry, looked up): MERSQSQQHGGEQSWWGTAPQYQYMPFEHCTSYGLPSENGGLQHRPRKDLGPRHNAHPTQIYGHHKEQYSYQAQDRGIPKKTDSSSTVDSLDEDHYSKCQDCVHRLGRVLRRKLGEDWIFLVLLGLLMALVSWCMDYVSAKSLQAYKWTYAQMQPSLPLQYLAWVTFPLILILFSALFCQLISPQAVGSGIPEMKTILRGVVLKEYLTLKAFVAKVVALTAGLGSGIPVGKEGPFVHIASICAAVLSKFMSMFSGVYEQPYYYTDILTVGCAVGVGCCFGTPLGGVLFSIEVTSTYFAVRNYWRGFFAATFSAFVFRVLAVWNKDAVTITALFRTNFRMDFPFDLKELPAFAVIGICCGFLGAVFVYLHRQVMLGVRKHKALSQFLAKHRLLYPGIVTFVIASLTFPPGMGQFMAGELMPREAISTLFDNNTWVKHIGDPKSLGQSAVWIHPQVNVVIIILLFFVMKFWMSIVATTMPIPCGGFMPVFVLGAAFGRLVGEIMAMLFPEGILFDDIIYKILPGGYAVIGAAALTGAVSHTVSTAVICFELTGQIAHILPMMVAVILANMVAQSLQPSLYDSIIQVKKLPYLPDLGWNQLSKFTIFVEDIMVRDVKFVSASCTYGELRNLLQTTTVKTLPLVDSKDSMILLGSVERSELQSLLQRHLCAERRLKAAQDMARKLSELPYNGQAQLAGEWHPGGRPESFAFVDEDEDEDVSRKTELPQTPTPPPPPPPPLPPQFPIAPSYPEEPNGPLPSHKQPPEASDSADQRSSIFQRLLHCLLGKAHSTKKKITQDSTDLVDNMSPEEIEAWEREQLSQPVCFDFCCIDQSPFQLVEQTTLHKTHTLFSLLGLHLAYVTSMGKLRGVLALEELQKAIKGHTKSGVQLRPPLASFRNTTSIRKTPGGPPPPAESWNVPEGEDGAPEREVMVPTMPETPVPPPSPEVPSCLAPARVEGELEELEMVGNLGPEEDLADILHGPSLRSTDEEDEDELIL
* = called active by the depositor.

Results for CCOC(=O)c1c(C)c(C(=O)N2CCN(C(=O)c3ccco3)CC2)c(C)n1C ?
ANO1 activ: inactive; CHOP inhibitor: 4; ANO1 block: 100*; UPR XBP1 act: 0; CHOP UPR activ: 0; TMEM16A reconf: inactive; TMEM16A Ca cntr: inactive; YFP-HEK293 quench: -1; ClC-1 rat inh: 0

What do the screens show for `O=C(Nc1ccccc1N1CCCCC1)c1ccccc1F`?
ANO1 activ: inactive; CHOP inhibitor: -27; ANO1 block: 25*; UPR XBP1 act: 4; CHOP UPR activ: 0; TMEM16A reconf: inactive; TMEM16A Ca cntr: inactive; YFP-HEK293 quench: -0.91; ClC-1 rat inh: -4

How did COc1cc(O)cc2c1[C@@H]1Oc3c(ccc(O)c3CC=C(C)C)[C@@H]1CO2 do in these assays?
ANO1 activ: inactive; ANO1 block: 25*; UPR XBP1 act: -2; CHOP UPR activ: -1; TMEM16A reconf: 30%*; TMEM16A Ca cntr: inactive; YFP-HEK293 quench: -0.96; ClC-1 rat inh: -10

Results for Cc1cccc(C)c1OCc1cc(C(=O)N2CCC(c3ccncc3)CC2)no1 ?
ANO1 activ: inactive; ANO1 block: 25*; UPR XBP1 act: -8; Hep lipid drop: -20; CHOP UPR activ: 5; TMEM16A reconf: 21%*; TMEM16A Ca cntr: inactive; YFP-HEK293 quench: -1; ClC-1 rat inh: -22

What do the screens show for `COC(=O)C1CCN(c2cc(=O)n(-c3ccccc3Cl)c(=O)[nH]2)CC1`?
ANO1 activ: inactive; CHOP inhibitor: 48; ANO1 block: 100*; UPR XBP1 act: -1; Hep lipid drop: 2; CHOP UPR activ: 0; TMEM16A reconf: inactive; TMEM16A Ca cntr: inactive; YFP-HEK293 quench: -1.1; ClC-1 rat inh: -6

What do the screens show for `CC1CC(C)CN(c2nc(N(C)c3ccccc3)nc(N)c2[N+](=O)[O-])C1` (stereo not given)?
ANO1 activ: inactive; CHOP inhibitor: 2; ANO1 block: 25*; UPR XBP1 act: 1; Hep lipid drop: 22; CHOP UPR activ: 1; TMEM16A reconf: inactive; TMEM16A Ca cntr: inactive; YFP-HEK293 quench: -1.1; ClC-1 rat inh: -16

Results for Cn1nc(C(F)(F)F)c(/C=N/OC(=O)c2ccccc2)c1Sc1ccc(Cl)cc1 ?
ANO1 activ: inactive; CHOP inhibitor: 44; ANO1 block: 25*; UPR XBP1 act: 1; Hep lipid drop: -6; CHOP UPR activ: -1; TMEM16A reconf: inactive; TMEM16A Ca cntr: inactive; YFP-HEK293 quench: -1.1; ClC-1 rat inh: -8

How did O=C(O)CSc1c(-c2ccccc2)c2cc(Cl)ccc2[nH]c1=O do in these assays?
ANO1 activ: inactive; CHOP inhibitor: -3; ANO1 block: inactive; UPR XBP1 act: -4; Hep lipid drop: -2; CHOP UPR activ: -2

What do the screens show for `COc1cc(C)c(C(=O)Oc2cc(C)c(C(=O)O)c(O)c2)c(O)c1`?
ANO1 activ: inactive; CHOP inhibitor: 4; ANO1 block: 100*; UPR XBP1 act: -1; Hep lipid drop: 16; CHOP UPR activ: 3; TMEM16A reconf: 18%*; TMEM16A Ca cntr: inactive; YFP-HEK293 quench: -0.94; ClC-1 rat inh: -8

What do the screens show for `Cc1sc2ncnc(Sc3nnnn3-c3ccccc3)c2c1C`?
ANO1 activ: inactive; CHOP inhibitor: -12; ANO1 block: inactive; UPR XBP1 act: -6; CHOP UPR activ: 7

Results for COc1cc2ccccc2cc1C(=O)N1CCN(c2ccccn2)CC1 ?
ANO1 activ: inactive; ANO1 block: inactive; UPR XBP1 act: -6; Hep lipid drop: 13; CHOP UPR activ: 0

What do the screens show for `Cn1c(=O)n(CC(=O)N2CCN(c3nnc(-c4ccccc4)c4ccccc34)CC2)c2ccccc21`?
ANO1 activ: inactive; CHOP inhibitor: 3; ANO1 block: 25*; UPR XBP1 act: 3; Hep lipid drop: 11; CHOP UPR activ: -2; TMEM16A reconf: inactive; TMEM16A Ca cntr: inactive; YFP-HEK293 quench: -1; ClC-1 rat inh: -8

Results for O=C(c1cc2ccccc2oc1=O)N1CCN(CCc2ccccc2)CC1 ?
ANO1 activ: inactive; CHOP inhibitor: 8; ANO1 block: 25*; UPR XBP1 act: -1; Hep lipid drop: 3; CHOP UPR activ: 1; TMEM16A reconf: inactive; TMEM16A Ca cntr: inactive; YFP-HEK293 quench: -1.1; ClC-1 rat inh: -15

What do the screens show for `CCOc1ccc(-c2noc(CCCC(=O)NC3CCCCC3)n2)cc1OC`?
ANO1 activ: inactive; ANO1 block: inactive; UPR XBP1 act: 2; Hep lipid drop: -1; CHOP UPR activ: 3

What do the screens show for `O=C(CCCN1C(=O)/C(=C/c2ccccc2)SC1=S)Nc1cccc(O)c1`?
ANO1 activ: inactive; CHOP inhibitor: 67; ANO1 block: inactive; UPR XBP1 act: -2; Hep lipid drop: -23; CHOP UPR activ: 0

Results for CC(C)(C)c1ccc(-c2n[nH]c(=S)n2Cc2ccccc2)cc1 ?
ANO1 activ: inactive; ANO1 block: inactive; UPR XBP1 act: -3; Hep lipid drop: -36; CHOP UPR activ: -2

How did CN(C(=O)OC(C)(C)C)c1ccc(-c2nc3ccccc3s2)cc1 do in these assays?
ANO1 activ: inactive; ANO1 block: 25*; UPR XBP1 act: -9; CHOP UPR activ: -9; TMEM16A reconf: 24%*; TMEM16A Ca cntr: inactive; YFP-HEK293 quench: -1.4; ClC-1 rat inh: -8

How did O=C(NC(Cc1ccccc1)c1ccc2c(c1)OCCCO2)c1ccc(F)cc1 (stereo not given) do in these assays?
ANO1 activ: inactive; CHOP inhibitor: 4; ANO1 block: 25*; UPR XBP1 act: -1; Hep lipid drop: -19; CHOP UPR activ: 0; TMEM16A reconf: inactive; TMEM16A Ca cntr: inactive; YFP-HEK293 quench: -1; ClC-1 rat inh: -2

Results for CCOc1ccccc1CNC(=O)C1CCCN(c2nnc(C)c3c(C)n(-c4ccccc4)nc23)C1 (stereo not given) ?
ANO1 activ: inactive; ANO1 block: inactive; UPR XBP1 act: 14; Hep lipid drop: -21; CHOP UPR activ: 7
